From ChEMBL document CHEMBL4350958, “Rational Design of Short Peptide Variants by Using Kunitzin-RE, an Amphibian-Derived Bioactivity Peptide, for Acquired Potent Broad-Spectrum Antimicrobial and Improved Therapeutic Potential of Commensalism Coinfection of Pathogens” (J Med Chem, 2019)
Values after ≈ are worked out from the molar mass of the structure shown. Active and inactive are the calls of the source. The rule behind the calls is not given here.

Experiments:
Candida albicans [1] = test: Antifungal activity against Candida albicans cgmcc2.2086 infected in C57BL/6 mouse model of keratitis assessed as appearance of transparent irises at 1 mg/ml administered as topical eye drop every 5 mins for first 4 hrs and every 30 mins for next 7 hrs measured post-last dose; format: functional, organism-based
Candida tropicalis [2] = test: Fungicidal activity against Candida tropicalis cgmcc2.1975 incubated for 48 hrs followed by replating on YM agar plate and measured after 48 hrs; format: functional
Summary of the method: (§1)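 Yeast diluted in MOPS-buffered RPMI 1640 to (0.5–1) × 10^3 CFU/mL (CLSI M27-A2, modified) and mixed 1:1 with peptide serially diluted in 0.2% BSA. After 48 h at 28 °C, 50 μL per well was plated on YM agar and incubated 48 h at 28 °C. MFC taken as the lowest concentration killing ≥99.9% of cells. Three or more independent experiments, triplicate wells.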

Candida tropicalis [3] = test: Antifungal activity against Candida tropicalis cgmcc2.1975 measured after 48 hrs by broth microdilution method; format: functional; settings: cgmcc2.1975, 48 h
Summary of the method: (§2)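 Modified CLSI M27-A2 microdilution. Yeast colonies were diluted in MOPS-buffered RPMI 1640 to a final (0.5–1) × 10^3 CFU mL−1 and mixed with an equal volume of peptide serially diluted in 0.2% BSA. After 48 h at 28 °C, MIC was read at A492 as the lowest concentration inhibiting 95% of growth. At least three independent experiments, each with three technical replicates.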

Candida albicans [4] = test: Antifungal activity against Candida albicans cgmcc2.2086 infected in C57BL/6 mouse model of keratitis assessed as appearance of transparent corneas at 1 mg/ml administered as topical eye drop every 5 mins for first 4 hrs and every 30 mins for next 7 hrs measured post-last dose; format: functional, organism-based
Candida albicans [5] = test: Antifungal activity against Candida albicans cgmcc2.2086 measured after 48 hrs by broth microdilution method; format: functional; settings: cgmcc2.2086, 48 h; summary of the method: as §2
Candida parapsilosis [6] = test: Antifungal activity against Candida parapsilosis cgmcc2.3989 measured after 48 hrs by broth microdilution method; format: functional; settings: Lodderomyces parapsilosis, cgmcc2.3989, 48 h; summary of the method: as §2
Candida albicans [7] = test: (§3) Antifungal activity against Candida albicans cgmcc2.2086 infected in C57BL/6 mouse model of keratitis assessed as reduction in clinical score at 1 mg/ml administered as topical eye drop every 5 mins for first 4 hrs and every 30 mins for next 7 hrs measured post-last dose; format: functional, organism-based
Candida parapsilosis [8] = test: Fungicidal activity against Candida parapsilosis cgmcc2.3989 incubated for 48 hrs followed by replating on YM agar plate and measured after 48 hrs; format: functional; summary of the method: as §1
Candida albicans [9] = test: Fungicidal activity against Candida albicans cgmcc2.2086 incubated for 48 hrs followed by replating on YM agar plate and measured after 48 hrs; format: functional; summary of the method: as §1
Candida albicans [10] = test: as §3, with “fungal hyphae extention into corneal stroma” for “clinical score”, “dose by periodic acid schiff staining-based histological analysis” for “dose”; format: functional, organism-based
Candida albicans [11] = test: as §3, with “fungal colonies in eyeballs” for “clinical score”, “dose by agar plate method relative to control” for “dose”; format: functional; design: scale not given: the % may be the effect or the level left
Candida albicans [12] = test: as §3, with “fungal hyphae infiltration into corneal stroma” for “clinical score”, “dose by periodic acid schiff staining-based histological analysis” for “dose”; format: functional, organism-based

For `C[C@@H]1[C@H](O)[C@@H](C)/C=C/C=C/C=C/C=C/C=C/C=C/C=C/[C@H](O[C@@H]2O[C@H](C)[C@@H](O)[C@H](N)[C@@H]2O)C[C@@H]2O[C@](O)(C[C@@H](O)C[C@@H](O)[C@H](O)CC[C@@H](O)C[C@@H](O)CC(=O)O[C@H]1C)C[C@H](O)[C@H]2C(=O)O` [AMPHOTERICIN B], the Activity (Candida albicans [1]) was “Active”, the “MFC<=99.9” value (Candida tropicalis [2]) was 2 µM (≈ 1.85 µg/mL) and the MIC95 (Candida tropicalis [3]) was 1 µM (≈ 0.924 µg/mL). For the same compound, the Activity (Candida albicans [4]) was “Active”, the MIC95 (Candida albicans [5]) was 1 µM (≈ 0.924 µg/mL) and the MIC95 (Candida parapsilosis [6]) was 2 µM (≈ 1.85 µg/mL). The Activity (Candida albicans [7]) was “Active”, the “MFC<=99.9” value (Candida parapsilosis [8]) was 4 µM (≈ 3.7 µg/mL) and the “MFC<=99.9” value (Candida albicans [9]) was 2 µM (≈ 1.85 µg/mL). For the same compound, the Activity (Candida albicans [10]) was “Active”, the Activity (Candida albicans [11]) was “<=80%” and the Activity (Candida albicans [12]) was “Active”.
